In the library only some 1.2% were active in any assay of this set; here they are far more common.
PREPL inh = human PREPL enzyme inhibition; Q4J6C6; recombinant PREPL, fluorescence polarization activity-based probe; inhibition, % at 5.96 µM; 320,000 compounds, 0.68% hits; AID 2751; in the data active means inhibition above about 43%
IDE act = IDE (human) activation, cell-based; P14735; HEK cells, FAbeta-B cleavage, fluorescence polarization; 0% vehicle, 100% cell-free pure enzyme wells; activation, % at 5.96 µM; 340,000 compounds, 0.073% hits; AID 493087;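 active means activation above the mean of all tested compounds plus 3 SD, set per screening campaign, cut at about 17% in these data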
ARFGAP1 inhibitor = inhibitors of rat ARFGAP1; Arfgap1-stimulated ARF1 GTP hydrolysis, GDP FP detection; Q62848; AID 651572; 360,000 compounds, 0.26% hits; inhibition, % at 16.5 µM;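 active means inhibition above a per-plate limit, mean inhibition of low control wells plus 3 SD, cut at about 25% in these data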
Target sequence (Q62848 1-136 limits assumed): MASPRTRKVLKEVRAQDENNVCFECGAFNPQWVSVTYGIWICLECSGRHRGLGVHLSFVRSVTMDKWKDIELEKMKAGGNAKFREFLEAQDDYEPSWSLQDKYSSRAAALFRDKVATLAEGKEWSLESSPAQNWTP
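Assay system: Rat Arfgap1 GAP domain (His6, aa 1-136), purified enzyme | Buffer or medium: HEPES 25 mM pH 7.5, NaCl 150 mM, MgCl2, DTT | Schedule: GTP hydrolysis reaction 2 h at 25 °C | Signal: FP of antibody-bound GDP Alexa 633 tracer, ex 620/em 688 nm | Measure: Percent inhibition of Arfgap1-stimulated GTP hydrolysis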
IDE cell inh = inhibitors of human insulin-degrading enzyme in cells. P14735. 320,000 compounds, 0.41% hits. HEK cells, FAbetaB cleavage, fluorescence polarization. inhibition, % at 5.59 µM. AID 434962;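 active means percent inhibition above the average of all tested compounds plus 3 SD, set per screening campaign, cut at about 16% in these data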;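 further: IDE supplied by intact live HEK cells; FP after avidin binding of uncleaved biotin substrate so inhibition keeps polarization high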
ASAP1 GAP inh = inhibitors of human ASAP1 ArfGAP activity; inhibition, % at 16.5 µM; ASAP1-stimulated ARF1 GTP hydrolysis, GDP FP detection; 360,000 compounds, 0.19% hits; Q9ULH1; in the data active means inhibition above about 25%
Target sequence (Q9ULH1 325-724 limits assumed): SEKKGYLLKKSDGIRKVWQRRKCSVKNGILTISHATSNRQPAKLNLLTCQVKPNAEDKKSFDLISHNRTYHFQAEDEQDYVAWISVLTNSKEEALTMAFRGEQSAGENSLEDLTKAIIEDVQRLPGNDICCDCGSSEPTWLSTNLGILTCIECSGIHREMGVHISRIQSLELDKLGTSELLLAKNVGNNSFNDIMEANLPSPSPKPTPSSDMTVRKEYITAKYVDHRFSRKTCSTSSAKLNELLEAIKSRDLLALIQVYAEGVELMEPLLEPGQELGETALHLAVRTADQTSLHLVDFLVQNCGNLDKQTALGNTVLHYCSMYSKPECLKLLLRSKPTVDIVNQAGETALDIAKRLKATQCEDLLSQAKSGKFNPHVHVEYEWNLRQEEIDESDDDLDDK
ARFGAP1 confirm = rat ARFGAP1 inhibition, confirmed | ARFGAP1-stimulated ARF1 GTP hydrolysis, GDP tracer FP | shares compounds with ARFGAP1 inhibitor | inhibition, % at 16.5 µM | 890 compounds, 30% hits | AID 651608;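 active means average inhibition over triplicates above the hit cutoff set in the earlier primary screen, cut at about 25% in these data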
A number is an active result; ! = not active in a repeat.

Screening O=c1nc(SCc2cccc(C(F)(F)F)c2)nc2ccccn12 returned PREPL inh inactive, IDE act inactive, ARFGAP1 inhibitor inactive, IDE cell inh inactive and ASAP1 GAP inh inactive.
Screening CCc1cc(C(=O)NNC(=O)CCl)sc1C returned PREPL inh inactive, IDE act inactive, ARFGAP1 inhibitor 25, IDE cell inh inactive, ASAP1 GAP inh inactive and ARFGAP1 confirm inactive.
COC(=O)c1sc(N)c(C(=O)OC)c1CSc1nnnn1C was read as PREPL inh inactive, IDE act inactive, ARFGAP1 inhibitor inactive, IDE cell inh inactive and ASAP1 GAP inh inactive.
Screening COc1cccc(C(=O)N2CCC[C@@H]2C(=O)N2CCC[C@H]2C(=O)NCc2ccccc2)c1 returned ARFGAP1 inhibitor inactive and ASAP1 GAP inh inactive.
For COCCOC(=O)c1c(N)n(CCCN2CCOCC2)c2nc3ccccc3nc12 the results were PREPL inh inactive, IDE act inactive, ARFGAP1 inhibitor inactive, IDE cell inh inactive and ASAP1 GAP inh inactive.
Screening O=C(C1CCN(Cc2cccs2)CC1)N1CCN(Cc2ccc3c(c2)OCO3)CC1 returned PREPL inh inactive, IDE act inactive, ARFGAP1 inhibitor inactive, IDE cell inh inactive and ASAP1 GAP inh inactive.
For COc1ccc(O)c(/C=N/NC(=O)c2ccc(CSc3nc(C)cc(C)n3)cc2)c1 the results were PREPL inh inactive, IDE act inactive, ARFGAP1 inhibitor 30, IDE cell inh inactive, ASAP1 GAP inh inactive and ARFGAP1 confirm 33.
For CN1C(=O)c2ccccc2OC1(C)Cc1ccccc1 (configuration not stated) the results were PREPL inh inactive, IDE act inactive, ARFGAP1 inhibitor inactive, IDE cell inh inactive and ASAP1 GAP inh inactive.
`COc1ccccc1-c1ccc([C@@H]2C[C@H]3[C@H](CON3C)CN2CC2CCCCC2)cc1` gave ARFGAP1 inhibitor inactive and ASAP1 GAP inh inactive.
Screening Cc1cc(C(=O)O)n(C(C)(C)C)n1 returned PREPL inh inactive, IDE act inactive, ARFGAP1 inhibitor 27, IDE cell inh inactive, ASAP1 GAP inh inactive and ARFGAP1 confirm inactive.
O=C(NCCc1ccc(F)cc1)c1cccc(NC(=O)c2ccccc2)c1 was read as PREPL inh inactive, IDE act inactive, ARFGAP1 inhibitor 37, IDE cell inh inactive, ASAP1 GAP inh inactive and ARFGAP1 confirm inactive.
CN(CC(=O)NCC1CCCO1)S(=O)(=O)c1ccc2ccccc2c1 (configuration not stated) was read as ARFGAP1 inhibitor 32, ASAP1 GAP inh inactive and ARFGAP1 confirm inactive.
`CCCCCCCCC1CC(C(=O)Nc2ccccc2)C(=O)O1` (configuration not stated) gave PREPL inh inactive, IDE act inactive, ARFGAP1 inhibitor inactive, IDE cell inh inactive and ASAP1 GAP inh inactive.
Screening COc1ccccc1OCC(=O)NCC1CCCN(C(=O)c2ccccc2SC)C1 (configuration not stated) returned PREPL inh inactive, IDE act inactive, ARFGAP1 inhibitor inactive, IDE cell inh inactive and ASAP1 GAP inh inactive.
For O=C(CC(c1ccccc1)c1cc(Cl)ccc1O)NCCCN1CCOCC1 (configuration not stated) the results were IDE act inactive, ARFGAP1 inhibitor inactive and ASAP1 GAP inh inactive.
`COc1ccccc1CNC(=O)CSc1nc(N)c(C#N)c(-c2cccs2)c1C#N` gave PREPL inh inactive, IDE act inactive, ARFGAP1 inhibitor 42, IDE cell inh inactive, ASAP1 GAP inh inactive and ARFGAP1 confirm 30.
`CNC[C@@H]1OCc2cnnn2CCCC(=O)N([C@@H](C)CO)C[C@H]1C` gave ARFGAP1 inhibitor inactive and ASAP1 GAP inh inactive.
For COc1ccc(C2C(O)C(c3c[nH]c4ccccc34)=NN2C(=O)CCl)cc1 (configuration not stated) the results were PREPL inh inactive, IDE act inactive, ARFGAP1 inhibitor 26, IDE cell inh inactive, ASAP1 GAP inh inactive and ARFGAP1 confirm inactive.
Screening COc1cc(C2Nc3cccc4cccc(c34)N2)ccc1OC(C)=O returned PREPL inh inactive, IDE act inactive and IDE cell inh inactive.
CS(=O)(=O)N(CC(=O)N1CCN(c2ccccc2F)CC1)c1ccc2c(c1)OCCO2 was read as PREPL inh inactive, IDE act inactive, ARFGAP1 inhibitor 34, IDE cell inh inactive, ASAP1 GAP inh inactive and ARFGAP1 confirm inactive.
For O=C(NCC1CCN(c2ccc(S(=O)(=O)N3CCOCC3)cc2)CC1)c1ccc(Cl)cc1 the results were PREPL inh inactive, IDE act inactive, ARFGAP1 inhibitor 26.0, IDE cell inh inactive, ASAP1 GAP inh inactive and ARFGAP1 confirm inactive.
Screening O=C(Cc1cccs1)Nc1cccc(-c2nc3cc4ccccc4cc3[nH]2)c1 returned PREPL inh inactive, IDE act inactive, ARFGAP1 inhibitor 24.7, IDE cell inh inactive, ASAP1 GAP inh inactive and ARFGAP1 confirm 24.9.
`CCOC(=O)C1CCN(C(=O)c2ccc(OC)cc2OC)CC1` gave PREPL inh inactive, IDE act inactive, ARFGAP1 inhibitor 29, IDE cell inh inactive, ASAP1 GAP inh inactive and ARFGAP1 confirm inactive.
CC1(C)CC(NC(=O)c2ccc3c(c2)OCO3)CC(C)(C)N1 was read as PREPL inh inactive, IDE act inactive, ARFGAP1 inhibitor 26.3, IDE cell inh inactive, ASAP1 GAP inh inactive and ARFGAP1 confirm inactive.
`Cc1cccc(NC(=O)CCN2CCC(C)CC2)c1` gave PREPL inh inactive, IDE act inactive, ARFGAP1 inhibitor 27, IDE cell inh inactive, ASAP1 GAP inh inactive and ARFGAP1 confirm inactive.
Screening Clc1ccc(Nc2nc(-c3ccncc3)cs2)cc1 returned PREPL inh inactive, IDE act inactive, ARFGAP1 inhibitor inactive, IDE cell inh inactive and ASAP1 GAP inh inactive.
COc1ccc(NC(=O)COC(=O)c2c3c(nc4ccccc24)CCCC3)cc1Cl was read as PREPL inh inactive, IDE act inactive, ARFGAP1 inhibitor 27, IDE cell inh inactive, ASAP1 GAP inh inactive and ARFGAP1 confirm inactive.
`O=C(NCc1csc(-c2cccs2)n1)Nc1cccc(Cl)c1` gave PREPL inh inactive, IDE act inactive, ARFGAP1 inhibitor 26, IDE cell inh inactive, ASAP1 GAP inh inactive and ARFGAP1 confirm inactive.
O=c1c(C(c2ccc(F)cc2)c2c(O)nc3n(c2=O)CCS3)c(O)nc2n1CCS2 was read as PREPL inh inactive, IDE act inactive, ARFGAP1 inhibitor 26, IDE cell inh inactive, ASAP1 GAP inh inactive and ARFGAP1 confirm inactive.
`O=C(CCNS(=O)(=O)c1ccc(Cl)cc1)Nc1ccncc1` gave PREPL inh inactive, IDE act inactive, ARFGAP1 inhibitor inactive, IDE cell inh inactive and ASAP1 GAP inh inactive.
Screening COc1ccc(/C=N/Nc2nc(-c3cccnc3)nc3ccccc23)cc1OC returned PREPL inh inactive, IDE act inactive, ARFGAP1 inhibitor inactive, IDE cell inh inactive and ASAP1 GAP inh inactive.
